For one test, the target named is T1, Tankyrase 1/2 (Homo sapiens, UniProt Q9H2K2+O95271).
T1 sequence (Q9H2K2 whole entry): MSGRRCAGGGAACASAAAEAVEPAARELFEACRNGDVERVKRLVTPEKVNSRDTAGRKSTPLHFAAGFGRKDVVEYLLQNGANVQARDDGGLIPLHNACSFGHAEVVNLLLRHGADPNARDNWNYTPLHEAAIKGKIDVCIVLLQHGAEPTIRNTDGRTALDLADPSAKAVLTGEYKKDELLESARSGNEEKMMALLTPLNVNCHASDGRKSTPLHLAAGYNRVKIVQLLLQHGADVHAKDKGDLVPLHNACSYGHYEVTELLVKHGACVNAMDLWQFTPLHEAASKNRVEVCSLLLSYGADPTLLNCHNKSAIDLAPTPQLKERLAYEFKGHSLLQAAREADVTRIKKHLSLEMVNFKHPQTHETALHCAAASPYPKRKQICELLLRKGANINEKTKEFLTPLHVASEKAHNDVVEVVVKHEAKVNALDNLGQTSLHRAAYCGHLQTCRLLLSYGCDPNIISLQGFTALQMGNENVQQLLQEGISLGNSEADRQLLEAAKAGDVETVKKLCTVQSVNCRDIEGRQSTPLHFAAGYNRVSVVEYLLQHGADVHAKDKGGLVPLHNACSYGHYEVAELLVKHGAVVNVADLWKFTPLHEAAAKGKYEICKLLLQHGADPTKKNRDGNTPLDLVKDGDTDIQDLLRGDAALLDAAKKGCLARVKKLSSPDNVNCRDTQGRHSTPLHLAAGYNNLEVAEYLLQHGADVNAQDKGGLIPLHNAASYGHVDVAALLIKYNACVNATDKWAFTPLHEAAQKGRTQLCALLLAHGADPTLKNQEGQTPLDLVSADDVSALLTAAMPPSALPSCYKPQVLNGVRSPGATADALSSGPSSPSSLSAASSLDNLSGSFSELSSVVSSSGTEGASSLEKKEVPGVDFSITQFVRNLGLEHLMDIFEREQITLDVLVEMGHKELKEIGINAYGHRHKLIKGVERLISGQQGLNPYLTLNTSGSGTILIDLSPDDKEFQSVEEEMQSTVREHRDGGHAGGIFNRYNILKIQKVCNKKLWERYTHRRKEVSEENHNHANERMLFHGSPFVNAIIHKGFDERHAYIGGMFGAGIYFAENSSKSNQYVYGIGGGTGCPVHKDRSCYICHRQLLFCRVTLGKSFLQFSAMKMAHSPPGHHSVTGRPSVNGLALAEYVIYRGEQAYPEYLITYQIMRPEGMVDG
T1 sequence (O95271 whole entry): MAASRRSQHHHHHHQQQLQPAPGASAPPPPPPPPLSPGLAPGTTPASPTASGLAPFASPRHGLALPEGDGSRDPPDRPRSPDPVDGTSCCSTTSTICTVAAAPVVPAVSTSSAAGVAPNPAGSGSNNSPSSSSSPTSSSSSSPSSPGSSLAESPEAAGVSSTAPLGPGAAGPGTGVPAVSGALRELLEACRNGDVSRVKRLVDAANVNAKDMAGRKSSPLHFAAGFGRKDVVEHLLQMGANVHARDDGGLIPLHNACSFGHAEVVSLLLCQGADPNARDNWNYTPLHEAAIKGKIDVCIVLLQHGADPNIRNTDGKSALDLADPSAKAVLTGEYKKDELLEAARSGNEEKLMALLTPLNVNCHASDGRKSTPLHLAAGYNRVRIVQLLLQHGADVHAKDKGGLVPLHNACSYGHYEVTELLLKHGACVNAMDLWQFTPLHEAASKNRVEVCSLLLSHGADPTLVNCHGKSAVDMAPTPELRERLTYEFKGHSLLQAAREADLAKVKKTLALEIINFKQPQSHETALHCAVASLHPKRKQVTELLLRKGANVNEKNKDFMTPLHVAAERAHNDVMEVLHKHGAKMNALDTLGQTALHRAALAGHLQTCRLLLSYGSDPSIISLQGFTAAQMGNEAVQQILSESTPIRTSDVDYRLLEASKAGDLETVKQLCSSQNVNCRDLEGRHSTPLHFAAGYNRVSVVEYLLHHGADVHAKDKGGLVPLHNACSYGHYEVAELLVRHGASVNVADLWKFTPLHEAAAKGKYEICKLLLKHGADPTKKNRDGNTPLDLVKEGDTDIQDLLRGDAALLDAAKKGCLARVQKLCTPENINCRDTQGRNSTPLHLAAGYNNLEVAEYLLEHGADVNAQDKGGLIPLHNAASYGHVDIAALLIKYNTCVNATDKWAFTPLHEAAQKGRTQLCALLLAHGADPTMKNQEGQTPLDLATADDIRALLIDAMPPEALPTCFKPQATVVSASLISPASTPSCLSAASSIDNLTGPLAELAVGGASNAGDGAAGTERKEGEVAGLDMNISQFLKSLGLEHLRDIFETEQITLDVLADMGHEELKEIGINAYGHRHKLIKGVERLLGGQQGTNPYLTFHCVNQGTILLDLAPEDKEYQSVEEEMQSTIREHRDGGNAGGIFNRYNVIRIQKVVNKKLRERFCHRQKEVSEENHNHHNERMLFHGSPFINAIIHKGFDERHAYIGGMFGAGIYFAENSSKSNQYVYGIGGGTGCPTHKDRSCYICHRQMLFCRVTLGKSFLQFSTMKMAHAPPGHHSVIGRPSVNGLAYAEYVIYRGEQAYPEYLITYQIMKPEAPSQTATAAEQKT
The test is described as follows: Inhibition of tankyrase in human DLD1 cells assessed as reduction in Wnt activity after 24 hrs by TCF-luciferase reporter gene assay. It counts as cell-based. As to conditions: dld-1.

The subject of the next test is RKO. Description: Growth inhibition of Wnt-negative human RKO cells at 1 uM to 10 uM. It is filed as functional, cell-based.
The target in test [1] is Protein mono-ADP-ribosyltransferase PARP14 (Homo sapiens) (UniProt Q460N5). Description: Inhibition of human recombinant PARP14 at 10 uM incubated for 1 hr using NAD+, biotinylated NAD+ and activated DNA by luminescence based assay. Summed up: (§1)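 Recombinant PARP enzyme reactions were run in duplicate for 1 h at rt on histone-coated plates in Tris·HCl pH 8.0 buffer with NAD+, biotinylated NAD+ and activated DNA. Detection used streptavidin-HRP for 30 min at rt, then a chemiluminescent developer. % inhibition = 100 − % activity, scaled between the no-compound (100%) and no-enzyme (0%) signals.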

Test [2] addresses Poly [ADP-ribose] polymerase 2 (Homo sapiens) (UniProt Q9UGN5). The test is described as follows: Inhibition of human recombinant PARP2 incubated for 1 hr using histone substrate at 10 uM by luminescence based assay. In outline: as §1

The IC50 is the concentration that gives 50% inhibition. In general, inhibition refers to the drop in the measured response relative to a control, in per cent.

The source made the active and inactive calls. The rule behind the calls is not given here.

Chain of Protein mono-ADP-ribosyltransferase PARP14 (Homo sapiens) (Q460N5 whole entry): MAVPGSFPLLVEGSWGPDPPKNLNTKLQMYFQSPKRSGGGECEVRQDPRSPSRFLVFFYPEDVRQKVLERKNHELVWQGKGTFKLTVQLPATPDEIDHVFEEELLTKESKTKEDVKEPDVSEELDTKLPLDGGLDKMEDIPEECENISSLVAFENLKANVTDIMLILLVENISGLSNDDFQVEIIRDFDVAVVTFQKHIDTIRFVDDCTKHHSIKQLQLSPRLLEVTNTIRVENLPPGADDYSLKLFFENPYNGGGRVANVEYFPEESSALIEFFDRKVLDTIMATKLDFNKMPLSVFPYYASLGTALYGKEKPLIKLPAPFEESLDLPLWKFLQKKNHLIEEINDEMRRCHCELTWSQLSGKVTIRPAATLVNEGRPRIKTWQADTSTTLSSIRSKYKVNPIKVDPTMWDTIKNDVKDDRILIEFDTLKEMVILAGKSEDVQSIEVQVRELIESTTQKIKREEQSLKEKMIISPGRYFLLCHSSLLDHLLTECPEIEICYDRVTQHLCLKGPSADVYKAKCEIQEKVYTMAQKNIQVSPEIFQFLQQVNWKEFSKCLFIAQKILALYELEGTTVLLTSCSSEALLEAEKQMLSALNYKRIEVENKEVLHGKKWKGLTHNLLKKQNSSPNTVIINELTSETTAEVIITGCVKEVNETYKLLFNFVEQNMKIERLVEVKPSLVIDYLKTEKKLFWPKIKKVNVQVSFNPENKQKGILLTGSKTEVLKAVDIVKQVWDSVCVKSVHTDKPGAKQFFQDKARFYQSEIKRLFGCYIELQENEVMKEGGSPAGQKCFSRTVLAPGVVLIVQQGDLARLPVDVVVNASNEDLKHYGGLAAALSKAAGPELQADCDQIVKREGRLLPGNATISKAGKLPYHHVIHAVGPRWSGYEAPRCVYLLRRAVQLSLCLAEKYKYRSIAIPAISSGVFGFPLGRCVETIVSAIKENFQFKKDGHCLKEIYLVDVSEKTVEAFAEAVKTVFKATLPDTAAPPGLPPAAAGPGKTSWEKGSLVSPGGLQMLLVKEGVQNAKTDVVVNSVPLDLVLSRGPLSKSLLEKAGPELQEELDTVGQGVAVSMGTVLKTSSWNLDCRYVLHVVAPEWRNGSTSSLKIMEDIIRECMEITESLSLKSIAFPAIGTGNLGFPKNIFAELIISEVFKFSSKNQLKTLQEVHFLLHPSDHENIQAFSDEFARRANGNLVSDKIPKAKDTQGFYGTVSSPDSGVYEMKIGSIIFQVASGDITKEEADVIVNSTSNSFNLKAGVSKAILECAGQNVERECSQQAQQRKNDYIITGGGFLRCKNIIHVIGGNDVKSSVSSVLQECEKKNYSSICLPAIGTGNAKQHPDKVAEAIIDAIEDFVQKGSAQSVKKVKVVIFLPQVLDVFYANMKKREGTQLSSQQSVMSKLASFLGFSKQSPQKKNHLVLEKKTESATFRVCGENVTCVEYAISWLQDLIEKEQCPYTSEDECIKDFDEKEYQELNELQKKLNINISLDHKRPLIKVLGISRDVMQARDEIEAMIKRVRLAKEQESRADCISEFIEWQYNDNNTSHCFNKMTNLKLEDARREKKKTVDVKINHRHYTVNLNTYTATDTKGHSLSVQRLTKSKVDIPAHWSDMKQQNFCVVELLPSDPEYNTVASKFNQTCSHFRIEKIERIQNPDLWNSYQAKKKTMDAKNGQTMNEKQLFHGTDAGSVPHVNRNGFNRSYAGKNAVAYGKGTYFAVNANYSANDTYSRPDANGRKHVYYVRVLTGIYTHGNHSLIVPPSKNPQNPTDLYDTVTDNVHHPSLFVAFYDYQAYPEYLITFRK
Chain of Poly [ADP-ribose] polymerase 2 (Homo sapiens) (Q9UGN5 whole entry): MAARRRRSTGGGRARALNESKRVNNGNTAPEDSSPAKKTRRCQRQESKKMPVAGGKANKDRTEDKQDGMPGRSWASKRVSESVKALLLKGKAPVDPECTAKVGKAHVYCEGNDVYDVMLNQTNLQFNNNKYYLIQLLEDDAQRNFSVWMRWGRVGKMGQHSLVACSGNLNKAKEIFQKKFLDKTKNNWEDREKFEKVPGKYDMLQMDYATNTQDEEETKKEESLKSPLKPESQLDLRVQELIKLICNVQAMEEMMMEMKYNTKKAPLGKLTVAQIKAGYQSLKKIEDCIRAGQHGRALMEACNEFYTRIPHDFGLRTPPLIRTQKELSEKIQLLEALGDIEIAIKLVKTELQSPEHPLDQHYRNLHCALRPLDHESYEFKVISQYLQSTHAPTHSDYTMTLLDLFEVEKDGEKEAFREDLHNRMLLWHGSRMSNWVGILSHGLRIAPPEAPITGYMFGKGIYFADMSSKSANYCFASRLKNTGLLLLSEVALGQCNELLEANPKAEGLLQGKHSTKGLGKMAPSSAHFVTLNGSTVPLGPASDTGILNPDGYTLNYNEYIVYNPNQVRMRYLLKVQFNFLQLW

For the compound `CC(C)(C)c1ccc(-c2nc3c(sc4ccccc43)c(=O)[nH]2)cc1`, the IC50 at Tankyrase 1/2 is 832 nM. Further, in the test with RKO, the “growth inhibition (GI)” value is “inactive”. For the same compound, the inhibition in test [1] and in test [2] was 0% throughout.

Source of the values: ChEMBL document CHEMBL3351316, “Scaffold hopping approach on the route to selective tankyrase inhibitors” (Eur J Med Chem, 2014).
